Data from ChEMBL document CHEMBL1141224, “Parallel solution-phase and microwave-assisted synthesis of new S-DABO derivatives endowed with subnanomolar anti-HIV-1 activity” (J Med Chem, 2005).
Active and inactive are the calls of the source. The rule behind the calls is not given here.

Columns and labels:
[1] = molecular target: Human immunodeficiency virus type 1 reverse transcriptase (Human immunodeficiency virus 1) (UniProt Q72547); test: Inhibition of wild type HIV1 reverse transcriptase by [3H]dTTP poly(rA)/oligo(dT) incorporation at 400 uM
Summary of the method: (§1)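 RNA-dependent DNA polymerase assay of recombinant RT at 5–10 nM. Template: poly(rA)/oligo(dT) (0.3 μM 3'-OH ends) with 10 μM [3H]-dTTP. Run 10 min at 37 °C with increasing inhibitor. TCA-precipitated product was counted on GF/C filters. Highest concentration tested was 400 μM.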

[2] = test system: Human immunodeficiency virus 1; test: Antiviral activity against HIV1 IRLL98 mutant strain infected MT4 cells by MTT method; type: functional, organism-based; settings: Human immunodeficiency virus 1, IRLL98, MT4
Summary of the method: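 MT-4 cells infected with the HIV-1 mutant strain, or mock-infected for cytotoxicity, in the presence of a range of drug concentrations. Viable cells were counted by MTT colorimetric assay on day 5 post-infection. EC50 is the concentration that blocks 50% of HIV-induced cell death. Values are the mean of at least two experiments. IRLL98 carries RT mutations K101Q, Y181C and G190A, plus NRTI mutations.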

[3] = test system: Human immunodeficiency virus type 1 reverse transcriptase (Human immunodeficiency virus 1), Q72547 [Y181I]; test: Inhibition of Y181I mutant HIV1 reverse transcriptase by [3H]dTTP poly(rA)/oligo(dT) incorporation at 400 uM; summary of the method: as §1
[4] = test system: Human immunodeficiency virus 1; test: Antiviral activity against HIV1 K103N mutant strain infected MT4 cells by MTT method; type: functional, organism-based; settings: Human immunodeficiency virus 1, K103N
MT4 = test: Cytotoxicity against MT4 cells by MTT method; type: functional; settings: Homo sapiens
Summary of the method: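 Mock-infected MT-4 cells exposed to graded drug concentrations. Viability assessed by MTT colorimetric method at day 5. CC50 is the concentration causing 50% death of noninfected cells. Mean of at least two experiments.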

[5] = test system: Human immunodeficiency virus type 1 reverse transcriptase (Human immunodeficiency virus 1), Q72547 [K103N]; test: Inhibition of K103N mutant HIV1 reverse transcriptase by [3H]dTTP poly(rA)/oligo(dT) incorporation at 400 uM; summary of the method: as §1
[6] = test system: Human immunodeficiency virus 1; test: Antiviral activity against wild type HIV1 NL4-3 infected MT4 cells by MTT method; type: functional, organism-based; settings: Human immunodeficiency virus 1, NL4-3, MT4
Summary of the method: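 MT-4 lymphoid cells infected with HIV-1 NL4-3 in the presence of graded drug concentrations. Viable cells counted by MTT colorimetric assay at day 5 post-infection. EC50 is the concentration protecting 50% of cells from HIV-induced death. Mean of at least two experiments.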

[7] = test system: Human immunodeficiency virus 1; test: Antiviral activity against HIV1 Y188L mutant strain infected MT4 cells by MTT method; type: functional, organism-based; settings: for EC50: Human immunodeficiency virus 1, Y188L, MT4
[8] = molecular target: Human immunodeficiency virus type 1 reverse transcriptase (Human immunodeficiency virus 1) (UniProt Q72547)
[9] = test system: Human immunodeficiency virus type 1 reverse transcriptase (Human immunodeficiency virus 1), Q72547 [K103N]
[10] = test system: Human immunodeficiency virus type 1 reverse transcriptase (Human immunodeficiency virus 1), Q72547 [Y181I]

Row | Structure (SMILES) | ID50 [1] | EC50 [2] [µM] | ID50 [3] | EC50 [4] [µM] | CC50 (MT4) [µM] | ID50 [5] | EC50 [6] [µM] | EC50 [7] [µM] | ID50 [8] [µM] | ID50 [9] [µM] | ID50 [10] [µM] | Inhibition [7] [%]
1 | COc1cc(CSc2nc(O)c(C)c(Cc3c(F)cccc3F)n2)cc(OC)c1 | inactive | > 60 | inactive | > 60 | > 60 | inactive | 18 | > 60 |  |  |  | 
2 | Cc1c(O)nc(SCc2ccc(C#N)cc2)nc1Cc1c(F)cccc1F |  | > 65 | inactive | > 65 | > 65 | inactive | 0.052 | > 65 | 0.76 |  |  | 
3 | Cc1c(Cc2c(F)cccc2F)nc(SCc2ccc([N+](=O)[O-])cc2)[nH]c1=O | inactive | > 62 | inactive | > 62 | > 62 | inactive | 0.074 | > 62 |  |  |  | 
4 | Cc1c(O)nc(S(=O)(=O)Cc2ccc([N+](=O)[O-])cc2)nc1Cc1c(Cl)cccc1Cl | inactive | > 53 | inactive | > 53 | > 53 | inactive | > 53 | > 53 |  |  |  | 
5 | Cc1c(O)nc(SCc2cccc(F)c2)nc1Cc1c(Cl)cccc1Cl |  | 2.2 | inactive | > 61 | > 61 |  | 0.15 | > 61 | 2 | 35 |  | 
6 | COc1ccc(CSc2nc(O)c(C)c(Cc3c(Cl)cccc3Cl)n2)c(OC)c1 |  | > 55 | inactive | > 55 | > 55 | inactive | 1.33 | > 55 | 25 |  |  | 
7 | COc1ccc(CSc2nc(Cc3c(Cl)cccc3Cl)c(C)c(=O)[nH]2)cc1 |  | 0.047 |  | 4.7 | 32 |  | 0.007 | > 32 | 0.004 | 102 | 150 | 
8 | Cc1c(O)nc(SCc2ccc(O)cc2)nc1Cc1c(Cl)cccc1Cl | inactive | > 41 | inactive | > 41 | 41 | inactive | > 41 | > 41 |  |  |  | 
9 | Cc1cn([C@H]2C[C@H](N=[N+]=[N-])[C@@H](CO)O2)c(=O)[nH]c1=O [ZIDOVUDINE] |  | 0.008 |  | 0.003 | 3.7 |  | 0.003 | 0.003 |  |  |  | 
10 | Cc1c(O)nc(SCc2ccc3c(c2)OCO3)nc1Cc1c(Cl)cccc1Cl |  | 0.51 | inactive | 5.3 | > 57 | inactive | 0.12 | 33 | 0.5 |  |  | 
11 | Cc1ccnc2c1NC(=O)c1cccnc1N2C1CC1 [NEVIRAPINE] |  | > 7.5 |  | 3.9 | > 7.5 |  | 0.052 | > 7.5 |  | 8 | 20 | 
12 | COc1cc(CSc2nc(O)c(C)c(Cc3c(Cl)cccc3Cl)n2)cc(OC)c1 |  | > 55 | inactive | > 55 | > 55 | inactive | 33 | > 55 | 256 |  |  | 
13 | Cc1c(O)nc(SCc2ccc(Br)cc2)nc1Cc1c(Cl)cccc1Cl |  | > 53 | inactive | > 53 | 13 |  | 0.79 | > 53 | 0.39 | 9 |  | 
14 | Cc1c(O)nc(SCc2ccc3c(c2)C(=O)c2ccccc2C3=O)nc1Cc1c(Cl)cccc1Cl |  | > 48 | inactive | > 48 | > 48 | inactive | 13 | > 48 | 3.5 |  |  | 
15 | Cc1c(O)nc(SCc2cccc(C#N)c2)nc1Cc1c(Cl)cccc1Cl |  | 5 | inactive | > 60 | > 60 | inactive | 0.89 | > 60 | 9.5 |  |  | 
16 | Cc1c(O)nc(SCc2ccccc2)nc1Cc1c(Cl)cccc1Cl |  | > 64 | inactive | > 64 | > 64 |  | 0.83 | > 64 | 2.5 | 350 |  | 
17 | COc1ccc(CCCSc2nc(O)c(C)c(Cc3c(Cl)cccc3Cl)n2)cc1 |  | 0.11 |  | > 1 | 1 |  | 0.00044 | > 1 | 0.037 | 0.5 | 0.3 | 
18 | Cc1c(O)nc(S(=O)(=O)Cc2ccc(Br)cc2)nc1Cc1c(Cl)cccc1Cl | inactive | > 50 | inactive | > 50 | > 50 | inactive | > 50 | > 50 |  |  |  | 
19 | Cc1c(O)nc(SCc2cccc(Cl)c2)nc1Cc1c(Cl)cccc1Cl |  | 4.8 |  | > 59 | > 59 |  | 0.31 | > 59 | 2.3 | 400 | 400 | 
20 | COc1ccc(CCSc2nc(Cc3c(Cl)cccc3Cl)c(C)c(=O)[nH]2)cc1 |  | 0.00022 |  | 0.87 | > 57 |  | < 0.00014 | 6.9 | 0.026 | 3.2 | 1.5 | 
21 | Cc1c(O)nc(SCc2ccc(C#N)cc2)nc1Cc1c(Cl)cccc1Cl |  | 1 | inactive | 0.1 | > 60 | inactive | 0.17 | > 60 | 103 |  |  | 
22 | Cc1c(O)nc(SCc2ccc([N+](=O)[O-])cc2)nc1Cc1ccc(F)cc1 | inactive | > 65 | inactive | > 65 | > 65 | inactive | > 65 | > 65 |  |  |  | 
23 | COc1ccc(CSc2nc(O)c(C)c(Cc3c(F)cccc3F)n2)cc1 |  | 0.69 | inactive | 0.69 | > 64 |  | 0.026 | 10 | 0.007 | 3.5 |  | 
24 | Cc1c(O)nc(SCc2ccc(F)cc2)nc1Cc1c(Cl)cccc1Cl |  | 2.7 | inactive | 27 | > 61 | inactive | 0.11 | > 61 | 16 |  |  | 
25 | Cc1c(O)nc(SCc2ccc(Cl)cc2)nc1Cc1c(Cl)cccc1Cl |  | 2.1 | inactive | > 59 | > 59 | inactive | 0.47 | > 59 | 20 |  |  | 
26 | COc1ccc(CSc2nc(O)c(C)c(Cc3c(Cl)cccc3Cl)n2)cc1OC |  | 0.93 | inactive | 10 | > 55 | inactive | 0.2 | > 55 | 1.2 |  |  | 
27 | Cc1c(O)nc(SCc2ccc([N+](=O)[O-])cc2)nc1Cc1c(Cl)cccc1Cl |  | 3.3 |  | 11 | > 58 |  | 0.79 |  | 0.009 | 0.12 | 0.22 | 31
28 | COc1ccc(CSc2nc(O)c(C)c(Cc3ccc(F)cc3)n2)cc1 | inactive | > 8.9 | inactive | > 8.9 | 8.9 | inactive | > 8.9 | > 8.9 |  |  |  | 
29 | O=C1Nc2ccc(Cl)cc2[C@@](C#CC2CC2)(C(F)(F)F)O1 [EFAVIRENZ] |  | 0.2 |  | 0.057 | > 0.32 |  |  |  |  |  |  | 
30 | CCOc1ccc(CSc2nc(O)c(C)c(Cc3c(Cl)cccc3Cl)n2)cc1 |  | 1.9 | inactive | > 58 | > 58 | inactive | 0.25 | > 58 | 2 |  |  | 
